Details of data set [1]: species or system female Sprague-Dawley rats. As to conditions: female, Sprague-Dawley, rat, in vivo.
A short description of data set [2]: Single-dose subcutaneous serum pharmacokinetics, analysis of individual animals. It counts as in vivo, female Sprague-Dawley rats. In short, it runs like this:
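Three-month-old female rats (200–240 g), acclimated two weeks, n = 4, got one subcutaneous dose. Tail-vein blood was drawn at 0, 2, 5, 10, 20, 30, 60, 180 and 360 min, clotted at ambient temperature, spun 14,000 rpm 10 min refrigerated, and serum stored at −80°C. Immunoreactive hPTH(1-34) was measured by ELISA. Parameters came from individual animals; half-life was reported as geometric mean.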

The conditions of data set [3]: 10 μg/kg (2.4 nmoles/kg) iv bolus dose; ref 10 (Jones et al.); cited from earlier work.

Read-outs that look alike come from different tables or passages of the source.

As a reminder, the clearance is the rate of elimination divided by the concentration. The bioavailability is the share of a dose that reaches the circulation, judged against a reference dose that is usually intravenous. A high value points to good availability. A word on the half-life: it is how long it takes for the measured level to halve. Higher therefore signals slow loss.

With `CC[C@H](C)[C@H](NC(=O)[C@H](CCC(=O)O)NC(=O)[C@H](CO)NC(=O)[C@@H](NC(=O)[C@@H](N)CO)C(C)C)C(=O)N[C@@H](CCC(N)=O)C(=O)N[C@@H](CC(C)C)C(=O)N[C@@H](CCSC)C(=O)N[C@@H](Cc1cnc[nH]1)C(=O)N[C@@H](CC(N)=O)C(=O)N[C@@H](CC(C)C)C(=O)NCC(=O)N[C@@H](CCCCN)C(=O)N[C@@H](Cc1cnc[nH]1)C(=O)N[C@@H](CC(C)C)C(=O)N[C@@H](CC(N)=O)C(=O)N[C@@H](CO)C(=O)N[C@@H](CCSC)C(=O)N[C@@H](CCC(=O)O)C(=O)N[C@@H](CCCN=C(N)N)C(=O)N[C@H](C(=O)N[C@@H](CCC(=O)O)C(=O)N[C@@H](Cc1c[nH]c2ccccc12)C(=O)N[C@@H](CC(C)C)C(=O)N[C@@H](CCCN=C(N)N)C(=O)N[C@@H](CCCCN)C(=O)N[C@@H](CCCCN)C(=O)N[C@@H](CC(C)C)C(=O)N[C@@H](CCC(N)=O)C(=O)N[C@@H](CC(=O)O)C(=O)N[C@H](C(=O)N[C@@H](Cc1cnc[nH]1)C(=O)N[C@@H](CC(N)=O)C(=O)N[C@@H](Cc1ccccc1)C(=O)O)C(C)C)C(C)C` [PTH(1-34), teriparatide], the clearance was 83 mL/min/kg in data set [1] and 98 mL/min/kg in data set [3]. Moreover, in data set [1] (sc), the bioavailability stood at 47%. The compound also came in with a half-life in data set [2] (female, Sprague-Dawley, rat, serum, sc, 19.4 nmoles/kg) of 59 min. Besides, the “Time by which serum concentrations returned to background levels” value in data set [2] (single sc dose 19.4 nmoles/kg) is at most 6 h.

Values taken from publication PMC4001804 (Journal of pharmaceutical sciences, 2014).
